Results taken from the M2OR odorant receptor database.

Columns and labels:
Conditions in all cases: stereoisomer not certain
OR13C2 (Homo sapiens) = biological target: T1, OR13C2 (Homo sapiens) (UniProt Q8NGS9)
T1 sequence (whole entry): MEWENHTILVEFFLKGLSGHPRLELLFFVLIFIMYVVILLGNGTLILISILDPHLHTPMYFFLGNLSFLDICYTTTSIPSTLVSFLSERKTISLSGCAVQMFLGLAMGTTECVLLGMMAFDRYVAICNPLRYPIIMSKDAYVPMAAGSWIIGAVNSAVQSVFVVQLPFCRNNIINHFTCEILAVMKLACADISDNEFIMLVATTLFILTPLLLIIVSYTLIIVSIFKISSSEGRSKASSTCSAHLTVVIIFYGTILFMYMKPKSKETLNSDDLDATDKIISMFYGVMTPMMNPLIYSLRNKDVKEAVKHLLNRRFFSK
Method in brief: (§1)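 Each receptor–molecule pair is labelled responsive or non-responsive (inactive) according to whether the original authors judged the measured signal statistically different from baseline. The data were taken from the main text and supplementary material of published papers and checked for typos and inconsistencies. Assay methods differed by source, with transient luciferase assays in mammalian cell lines being common.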

OR13C3 (Homo sapiens) = biological target: T2, OR13C3 (Homo sapiens) (UniProt Q8NGS6)
T2 sequence (whole entry): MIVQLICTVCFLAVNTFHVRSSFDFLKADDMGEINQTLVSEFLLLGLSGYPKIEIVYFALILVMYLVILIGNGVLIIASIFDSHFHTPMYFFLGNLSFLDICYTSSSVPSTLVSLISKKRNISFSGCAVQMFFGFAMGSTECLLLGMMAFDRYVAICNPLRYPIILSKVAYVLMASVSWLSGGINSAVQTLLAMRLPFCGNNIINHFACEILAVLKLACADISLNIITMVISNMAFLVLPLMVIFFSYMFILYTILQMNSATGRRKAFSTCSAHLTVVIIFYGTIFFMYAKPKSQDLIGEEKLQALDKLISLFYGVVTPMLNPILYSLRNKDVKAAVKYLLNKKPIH
Method in brief: as §1

OR13C4 (Homo sapiens) = biological target: T3, OR13C4 (Homo sapiens) (UniProt Q8NGS5)
T3 sequence (whole entry): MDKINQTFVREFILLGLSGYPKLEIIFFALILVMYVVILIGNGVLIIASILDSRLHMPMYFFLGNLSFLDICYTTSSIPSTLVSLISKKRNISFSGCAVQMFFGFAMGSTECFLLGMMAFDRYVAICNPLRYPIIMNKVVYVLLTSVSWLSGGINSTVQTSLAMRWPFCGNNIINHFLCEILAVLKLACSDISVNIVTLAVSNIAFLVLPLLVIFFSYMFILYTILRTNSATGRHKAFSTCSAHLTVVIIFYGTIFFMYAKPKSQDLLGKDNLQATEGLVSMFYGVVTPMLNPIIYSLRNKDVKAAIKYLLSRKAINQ
Method in brief: as §1

OR13C5 (Homo sapiens) = biological target: T4, OR13C5 (Homo sapiens) (UniProt Q8NGS8)
T4 sequence (whole entry): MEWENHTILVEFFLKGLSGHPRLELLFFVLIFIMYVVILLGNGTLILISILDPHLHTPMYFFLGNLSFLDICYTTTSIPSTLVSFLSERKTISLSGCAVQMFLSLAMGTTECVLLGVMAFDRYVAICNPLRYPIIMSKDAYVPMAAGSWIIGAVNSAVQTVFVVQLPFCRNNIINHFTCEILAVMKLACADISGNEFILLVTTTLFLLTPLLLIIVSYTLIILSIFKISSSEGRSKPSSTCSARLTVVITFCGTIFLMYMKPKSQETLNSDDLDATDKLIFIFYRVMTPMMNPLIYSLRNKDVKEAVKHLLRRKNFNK
Method in brief: as §1

OR13C8 (Homo sapiens) = biological target: T5, OR13C8 (Homo sapiens) (UniProt Q8NGS7)
T5 sequence (whole entry): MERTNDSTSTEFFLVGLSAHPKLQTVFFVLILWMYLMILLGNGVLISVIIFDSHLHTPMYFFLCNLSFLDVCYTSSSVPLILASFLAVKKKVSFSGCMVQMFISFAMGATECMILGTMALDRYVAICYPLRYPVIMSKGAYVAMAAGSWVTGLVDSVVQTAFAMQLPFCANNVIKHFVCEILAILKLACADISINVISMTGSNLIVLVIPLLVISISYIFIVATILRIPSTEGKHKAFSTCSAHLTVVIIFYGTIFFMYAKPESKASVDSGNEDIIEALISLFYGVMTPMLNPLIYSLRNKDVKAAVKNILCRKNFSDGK
Method in brief: as §1

OR13C9 (Homo sapiens) = biological target: T6, OR13C9 (Homo sapiens) (UniProt Q8NGT0)
T6 sequence (whole entry): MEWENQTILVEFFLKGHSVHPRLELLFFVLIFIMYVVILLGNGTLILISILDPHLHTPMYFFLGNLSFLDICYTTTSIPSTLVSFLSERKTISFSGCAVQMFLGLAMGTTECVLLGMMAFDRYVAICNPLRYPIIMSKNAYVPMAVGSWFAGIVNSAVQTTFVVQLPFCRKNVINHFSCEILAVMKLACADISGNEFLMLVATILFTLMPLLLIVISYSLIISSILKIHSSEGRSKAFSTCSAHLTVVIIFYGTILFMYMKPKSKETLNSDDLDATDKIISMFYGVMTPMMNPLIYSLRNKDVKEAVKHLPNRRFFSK
Method in brief: as §1

OR13D1 (Homo sapiens) = biological target: T7, OR13D1 (Homo sapiens) (UniProt Q8NGV5)
T7 sequence (whole entry): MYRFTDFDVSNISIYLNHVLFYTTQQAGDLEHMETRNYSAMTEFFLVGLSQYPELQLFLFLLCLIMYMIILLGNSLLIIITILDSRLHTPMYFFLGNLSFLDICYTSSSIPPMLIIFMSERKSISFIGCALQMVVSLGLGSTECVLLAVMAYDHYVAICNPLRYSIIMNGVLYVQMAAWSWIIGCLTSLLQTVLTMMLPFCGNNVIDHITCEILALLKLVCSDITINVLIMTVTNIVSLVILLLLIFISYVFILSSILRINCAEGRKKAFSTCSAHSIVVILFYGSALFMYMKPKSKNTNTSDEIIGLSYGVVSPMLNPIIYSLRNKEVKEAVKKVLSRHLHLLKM
Method in brief: as §1

OR13F1 (Homo sapiens) = biological target: T8, OR13F1 (Homo sapiens) (UniProt Q8NGS4)
T8 sequence (whole entry): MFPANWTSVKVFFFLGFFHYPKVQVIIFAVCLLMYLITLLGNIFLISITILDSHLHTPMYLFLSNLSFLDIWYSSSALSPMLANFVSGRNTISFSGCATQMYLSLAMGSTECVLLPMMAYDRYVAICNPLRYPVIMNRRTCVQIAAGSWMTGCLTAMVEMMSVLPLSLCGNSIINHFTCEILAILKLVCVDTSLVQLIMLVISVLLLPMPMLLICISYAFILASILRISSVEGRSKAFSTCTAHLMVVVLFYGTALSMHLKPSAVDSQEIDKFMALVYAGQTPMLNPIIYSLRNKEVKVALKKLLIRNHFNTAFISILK
Method in brief: as §1

OR13G1 (Homo sapiens) = biological target: T9, OR13G1 (Homo sapiens) (UniProt Q8NGZ3)
T9 sequence (whole entry): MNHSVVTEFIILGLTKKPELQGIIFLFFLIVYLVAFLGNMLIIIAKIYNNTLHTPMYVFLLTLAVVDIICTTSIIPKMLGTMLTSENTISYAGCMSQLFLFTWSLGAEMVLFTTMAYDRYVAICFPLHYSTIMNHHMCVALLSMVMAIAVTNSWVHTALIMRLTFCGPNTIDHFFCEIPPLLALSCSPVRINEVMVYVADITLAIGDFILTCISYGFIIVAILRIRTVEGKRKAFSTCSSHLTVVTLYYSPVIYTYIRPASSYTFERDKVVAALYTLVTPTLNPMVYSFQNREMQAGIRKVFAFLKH
Method in brief: as §1

OR13H1 (Homo sapiens) = biological target: T10, OR13H1 (Homo sapiens) (UniProt Q8NG92)
T10 sequence (whole entry): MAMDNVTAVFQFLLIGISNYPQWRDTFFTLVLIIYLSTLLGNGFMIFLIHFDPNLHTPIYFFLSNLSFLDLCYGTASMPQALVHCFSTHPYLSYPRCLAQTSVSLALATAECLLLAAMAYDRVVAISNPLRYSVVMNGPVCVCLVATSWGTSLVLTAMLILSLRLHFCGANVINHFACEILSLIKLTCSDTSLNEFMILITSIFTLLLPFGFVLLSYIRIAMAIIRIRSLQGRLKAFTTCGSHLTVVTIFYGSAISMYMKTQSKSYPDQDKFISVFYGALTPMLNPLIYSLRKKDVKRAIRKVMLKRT
Method in brief: as §1

OR13J1 (Homo sapiens) = biological target: T11, OR13J1 (Homo sapiens) (UniProt Q8NGT2)
T11 sequence (whole entry): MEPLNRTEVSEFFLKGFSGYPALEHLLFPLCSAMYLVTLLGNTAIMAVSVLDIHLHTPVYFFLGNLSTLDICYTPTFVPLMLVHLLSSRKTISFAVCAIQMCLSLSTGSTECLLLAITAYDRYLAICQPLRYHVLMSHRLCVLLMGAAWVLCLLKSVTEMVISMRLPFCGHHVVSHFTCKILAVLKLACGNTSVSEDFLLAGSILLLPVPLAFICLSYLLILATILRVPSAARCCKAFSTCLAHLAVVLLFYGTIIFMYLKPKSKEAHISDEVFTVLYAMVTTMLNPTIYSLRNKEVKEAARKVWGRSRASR
Method in brief: as §1

OR14A16 (Homo sapiens) = biological target: T12, OR14A16 (Homo sapiens) (UniProt Q8NHC5)
T12 sequence (whole entry): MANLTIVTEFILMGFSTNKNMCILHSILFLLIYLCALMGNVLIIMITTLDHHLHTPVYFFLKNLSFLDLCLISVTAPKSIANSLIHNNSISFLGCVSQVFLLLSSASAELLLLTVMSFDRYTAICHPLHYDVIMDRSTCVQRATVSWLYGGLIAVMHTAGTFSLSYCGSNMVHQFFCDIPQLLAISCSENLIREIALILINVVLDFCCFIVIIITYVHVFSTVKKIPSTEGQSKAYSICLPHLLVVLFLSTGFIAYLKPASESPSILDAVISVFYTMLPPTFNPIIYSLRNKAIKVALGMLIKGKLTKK
Method in brief: as §1

OR14A2 (Homo sapiens) = biological target: T13, OR14A2 (Homo sapiens) (UniProt Q96R54)
T13 sequence (whole entry): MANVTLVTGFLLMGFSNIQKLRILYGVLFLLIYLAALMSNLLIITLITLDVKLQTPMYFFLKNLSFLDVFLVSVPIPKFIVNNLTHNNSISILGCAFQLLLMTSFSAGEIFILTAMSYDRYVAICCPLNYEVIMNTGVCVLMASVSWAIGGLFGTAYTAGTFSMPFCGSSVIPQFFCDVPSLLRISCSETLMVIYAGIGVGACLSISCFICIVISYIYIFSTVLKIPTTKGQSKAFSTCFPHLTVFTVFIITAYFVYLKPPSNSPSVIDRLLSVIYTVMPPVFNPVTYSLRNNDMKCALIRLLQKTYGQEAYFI
Method in brief: as §1

OR14C36 (Homo sapiens) = biological target: T14, OR14C36 (Homo sapiens) (UniProt Q8NHC7)
T14 sequence (whole entry): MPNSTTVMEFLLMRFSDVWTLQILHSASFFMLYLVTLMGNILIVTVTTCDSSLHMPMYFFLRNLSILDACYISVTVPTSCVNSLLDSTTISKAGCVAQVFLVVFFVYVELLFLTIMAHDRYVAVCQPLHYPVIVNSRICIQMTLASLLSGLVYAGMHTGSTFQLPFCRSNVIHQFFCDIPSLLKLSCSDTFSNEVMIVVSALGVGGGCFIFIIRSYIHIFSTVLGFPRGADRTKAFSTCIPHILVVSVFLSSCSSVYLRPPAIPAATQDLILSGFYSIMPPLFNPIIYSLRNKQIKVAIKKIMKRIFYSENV
Method in brief: as §1

OR14I1 (Homo sapiens) = biological target: T15, OR14I1 (Homo sapiens) (UniProt A6ND48)
T15 sequence (whole entry): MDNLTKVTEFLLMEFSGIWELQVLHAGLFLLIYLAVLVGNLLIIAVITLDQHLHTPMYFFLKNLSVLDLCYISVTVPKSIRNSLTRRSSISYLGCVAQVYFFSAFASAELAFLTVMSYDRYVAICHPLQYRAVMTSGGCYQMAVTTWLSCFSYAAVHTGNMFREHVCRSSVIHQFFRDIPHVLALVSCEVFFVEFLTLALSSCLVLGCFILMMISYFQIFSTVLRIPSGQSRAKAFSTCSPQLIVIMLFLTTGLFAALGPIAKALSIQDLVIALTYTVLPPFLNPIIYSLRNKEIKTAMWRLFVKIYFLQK
Method in brief: as §1

OR14J1 (Homo sapiens) = biological target: T16, OR14J1 (Homo sapiens) (UniProt Q9UGF5)
T16 sequence (whole entry): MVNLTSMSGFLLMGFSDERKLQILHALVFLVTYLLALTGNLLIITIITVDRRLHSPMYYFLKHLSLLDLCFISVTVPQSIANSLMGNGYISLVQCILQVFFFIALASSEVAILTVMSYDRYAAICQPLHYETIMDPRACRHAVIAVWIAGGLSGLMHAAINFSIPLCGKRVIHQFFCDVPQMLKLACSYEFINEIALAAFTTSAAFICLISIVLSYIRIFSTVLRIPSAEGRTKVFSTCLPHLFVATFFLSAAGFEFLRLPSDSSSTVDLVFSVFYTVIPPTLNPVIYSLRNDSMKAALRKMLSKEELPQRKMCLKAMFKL
Method in brief: as §1

OR14K1 (Homo sapiens) = biological target: T17, OR14K1 (Homo sapiens) (UniProt Q8NGZ2)
T17 sequence (whole entry): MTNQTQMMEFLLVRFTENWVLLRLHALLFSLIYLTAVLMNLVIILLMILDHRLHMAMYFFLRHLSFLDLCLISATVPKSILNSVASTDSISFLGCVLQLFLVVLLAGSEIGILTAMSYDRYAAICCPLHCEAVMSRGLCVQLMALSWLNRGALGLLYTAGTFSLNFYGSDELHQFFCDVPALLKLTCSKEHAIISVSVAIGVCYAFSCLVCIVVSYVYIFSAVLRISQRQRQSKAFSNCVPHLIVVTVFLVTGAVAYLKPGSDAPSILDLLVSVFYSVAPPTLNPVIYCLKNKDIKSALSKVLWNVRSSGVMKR
Method in brief: as §1

OR1A1 (Homo sapiens) = biological target: T18, OR1A1 (Homo sapiens) (UniProt Q9P1Q5)
T18 sequence (whole entry): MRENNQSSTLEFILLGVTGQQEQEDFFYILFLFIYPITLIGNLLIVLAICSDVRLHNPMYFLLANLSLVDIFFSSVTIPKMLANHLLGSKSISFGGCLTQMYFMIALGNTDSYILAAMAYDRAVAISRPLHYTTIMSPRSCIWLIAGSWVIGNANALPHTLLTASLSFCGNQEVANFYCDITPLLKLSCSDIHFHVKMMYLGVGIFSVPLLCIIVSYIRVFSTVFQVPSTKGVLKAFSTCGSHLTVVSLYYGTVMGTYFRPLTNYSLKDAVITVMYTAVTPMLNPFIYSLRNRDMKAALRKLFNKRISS
Method in brief: as §1

Measured: odorant receptor agonist call;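 note: active if original authors judged signal statistically different from baseline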

CC1=C(O)C(=O)OC1C (stereo not drawn)
inactive: all assays above
